Counter-ions that a name gives are not always drawn.
What was measured:
Acetylcholinesterase = Acetylcholinesterase (Homo sapiens, UniProt P22303); experiment: Inhibition of human AChE using acetylthiocholine iodide as substrate preincubated with enzyme for 30 mins followed by substrate addition by Ellman's method
Cholinesterase = Cholinesterase (Homo sapiens, UniProt P06276); experiment: Inhibition of human BuchE using butyrylthiocholine iodide as substrate preincubated for 30 mins followed by substrate addition by Ellman's method
[1] = target: T1, Amine oxidase [flavin-containing] B (Homo sapiens, UniProt P27338); experiment: Inhibition of human recombinant microsomal MAO-B expressed in baculovirus-infected BTI-TN-5B1-4 cells assessed as inhibition of H2O2 production using p-tyramine as substrate preincubated for 15 mins followed by substrate addition by Amplex Red reagent based fluorescence analysis
T1 sequence (P27338 whole entry): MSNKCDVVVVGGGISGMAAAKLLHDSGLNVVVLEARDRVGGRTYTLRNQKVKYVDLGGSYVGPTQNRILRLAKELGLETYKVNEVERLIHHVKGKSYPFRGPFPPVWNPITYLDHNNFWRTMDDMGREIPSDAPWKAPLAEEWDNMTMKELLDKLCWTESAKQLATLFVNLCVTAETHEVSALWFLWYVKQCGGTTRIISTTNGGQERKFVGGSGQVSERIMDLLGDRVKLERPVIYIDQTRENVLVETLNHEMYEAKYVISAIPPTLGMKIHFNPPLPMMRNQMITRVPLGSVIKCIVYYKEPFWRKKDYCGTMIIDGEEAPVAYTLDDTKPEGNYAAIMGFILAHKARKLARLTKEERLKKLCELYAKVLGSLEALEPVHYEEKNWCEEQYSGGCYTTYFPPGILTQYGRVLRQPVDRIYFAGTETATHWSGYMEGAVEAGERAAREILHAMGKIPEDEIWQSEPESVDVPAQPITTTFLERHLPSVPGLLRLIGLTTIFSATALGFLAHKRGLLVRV
How it was run: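 Recombinant human MAO-A or MAO-B (insect-cell microsomes) preincubated with compound 15 min at 37 °C in 50 mM sodium phosphate, pH 7.4, 0.05% Triton X-114. Reaction started with 1 mM p-tyramine, 250 µM Amplex Red and 2 U/mL HRP (final concentrations). Resorufin fluorescence (ex 530/em 590 nm) followed for 20 min at 37 °C, duplicates. Blank-corrected residual activity; IC50 from a four-parameter Hill fit.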

[2] = target: T2, Amine oxidase [flavin-containing] A (Homo sapiens, UniProt P21397); experiment: Inhibition of human recombinant microsomal MAO-A expressed in baculovirus-infected BTI-TN-5B1-4 cells assessed as inhibition of H2O2 production using p-tyramine as substrate preincubated for 15 mins followed by substrate addition by Amplex Red reagent based fluorescence analysis
T2 sequence (P21397 whole entry): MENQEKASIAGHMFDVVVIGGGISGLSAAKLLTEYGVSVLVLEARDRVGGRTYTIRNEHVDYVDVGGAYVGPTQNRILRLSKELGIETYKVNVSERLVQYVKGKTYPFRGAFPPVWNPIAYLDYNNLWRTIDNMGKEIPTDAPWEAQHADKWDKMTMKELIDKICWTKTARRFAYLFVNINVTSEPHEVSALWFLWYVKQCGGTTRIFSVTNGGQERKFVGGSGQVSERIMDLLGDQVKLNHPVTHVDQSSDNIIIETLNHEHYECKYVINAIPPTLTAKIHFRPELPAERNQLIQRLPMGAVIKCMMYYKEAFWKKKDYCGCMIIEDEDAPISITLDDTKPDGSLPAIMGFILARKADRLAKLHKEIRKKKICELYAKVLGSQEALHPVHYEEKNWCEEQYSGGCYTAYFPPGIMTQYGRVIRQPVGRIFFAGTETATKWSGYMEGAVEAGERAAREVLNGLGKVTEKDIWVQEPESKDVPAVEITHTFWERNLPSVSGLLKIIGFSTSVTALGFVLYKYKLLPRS

Homo sapiens = organism: Homo sapiens; experiment: Inhibition of HFIP-pretreated human amyloid beta (1 to 42) self aggregation at 10 uM incubated for 36 to 48 hrs by thioflavin-T based fluorescence method relative to control; settings: time 36-48 hrs
How it was run: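 HFIP-pretreated Aβ1-42 (1.5 µM) incubated with compound (10 µM) and thioflavin-T (10 µM final) at room temperature with continuous shaking for 36–48 h. Fluorescence (ex 440/em 490 nm) read every 3 min. Percent inhibition compared with Aβ + DMSO control, run in quadruplicate. Three independent experiments, mean ± SD, one-way ANOVA with Bonferroni test.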

Chain of Cholinesterase (P06276 whole entry): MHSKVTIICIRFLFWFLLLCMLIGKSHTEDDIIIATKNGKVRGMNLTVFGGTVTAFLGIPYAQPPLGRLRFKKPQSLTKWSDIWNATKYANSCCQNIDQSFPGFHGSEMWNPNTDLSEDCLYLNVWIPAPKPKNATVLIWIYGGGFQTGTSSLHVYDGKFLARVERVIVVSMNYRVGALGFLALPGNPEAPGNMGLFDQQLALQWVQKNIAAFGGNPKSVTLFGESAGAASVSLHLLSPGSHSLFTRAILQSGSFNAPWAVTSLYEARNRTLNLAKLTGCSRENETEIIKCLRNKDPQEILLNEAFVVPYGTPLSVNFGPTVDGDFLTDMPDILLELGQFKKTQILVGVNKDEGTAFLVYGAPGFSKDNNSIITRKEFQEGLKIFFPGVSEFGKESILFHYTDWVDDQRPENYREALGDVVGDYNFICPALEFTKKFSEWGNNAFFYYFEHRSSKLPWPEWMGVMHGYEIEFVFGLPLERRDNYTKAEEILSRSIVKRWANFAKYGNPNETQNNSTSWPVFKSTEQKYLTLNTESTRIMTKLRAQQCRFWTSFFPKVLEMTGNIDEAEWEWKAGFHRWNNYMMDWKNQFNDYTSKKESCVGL
Chain of Acetylcholinesterase (P22303 whole entry): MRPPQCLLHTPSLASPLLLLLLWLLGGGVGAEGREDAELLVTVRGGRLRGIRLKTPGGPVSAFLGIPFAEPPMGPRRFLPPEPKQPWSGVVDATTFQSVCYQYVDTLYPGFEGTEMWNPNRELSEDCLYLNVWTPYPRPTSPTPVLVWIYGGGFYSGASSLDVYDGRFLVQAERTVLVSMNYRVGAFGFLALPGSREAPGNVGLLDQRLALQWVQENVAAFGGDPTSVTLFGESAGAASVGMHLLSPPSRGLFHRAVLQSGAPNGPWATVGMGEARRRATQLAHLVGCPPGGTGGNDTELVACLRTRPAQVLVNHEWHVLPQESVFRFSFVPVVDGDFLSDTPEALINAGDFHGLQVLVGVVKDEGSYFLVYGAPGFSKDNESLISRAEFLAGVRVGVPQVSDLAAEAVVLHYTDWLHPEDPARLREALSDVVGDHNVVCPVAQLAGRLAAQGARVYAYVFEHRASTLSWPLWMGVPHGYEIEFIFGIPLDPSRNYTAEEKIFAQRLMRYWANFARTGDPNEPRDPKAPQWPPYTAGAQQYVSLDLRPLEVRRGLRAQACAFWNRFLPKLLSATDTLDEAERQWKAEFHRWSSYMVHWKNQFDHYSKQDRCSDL

| Structure (SMILES) | IC50 (Acetylcholinesterase) | IC50 (Cholinesterase) | IC50 [1] | IC50 [2] | inhibition (Homo sapiens) |
| --- | --- | --- | --- | --- | --- |
| OC1CCN(C2Cc3ccccc3C2)CC1 | > 100 µM | > 100 µM | > 100 µM | > 100 µM | – |
| CC(C)c1ccc(NC(=O)OCC2CCCN(Cc3ccccc3)C2)cc1 (stereo not drawn) | 15.1 µM | 0.118 µM | > 100 µM | > 100 µM | – |
| OCC1CCCN(Cc2ccccc2)C1 (stereo not drawn) | > 100 µM | > 100 µM | > 100 µM | > 100 µM | – |
| CC(C)c1ccc(NC(=O)OC2CCCN(Cc3ccccc3)C2)cc1 (stereo not drawn) | > 100 µM | 3.25 µM | 29.3 µM | > 100 µM | – |
| CC(C)c1ccc(NC(=O)OC2CCN(C3Cc4ccccc4C3)CC2)cc1 | 2.31 µM | > 100 µM | > 100 µM | > 100 µM | – |
| OC1CCCN(Cc2ccccc2)C1 (stereo not drawn) | > 100 µM | > 100 µM | > 100 µM | > 100 µM | – |
| O=C(Nc1ccccc1)OCC1CCCN(C2Cc3ccccc3C2)C1 (stereo not drawn) | > 100 µM | 0.18 µM | > 100 µM | > 100 µM | – |
| C#CCN1CCC(COC(=O)Nc2ccccc2)CC1 | > 100 µM | 14.4 µM | 10.3 µM | > 100 µM | – |
| C#CCN1CCC(COC(=O)Nc2ccc(C(C)C)cc2)CC1 | > 100 µM | 24.3 µM | 0.316 µM | > 100 µM | – |
| OC1CCN(Cc2ccccc2)CC1 | > 100 µM | > 100 µM | > 100 µM | > 100 µM | – |
| CC(C)c1ccc(NC(=O)OCC2CCN(C3Cc4ccccc4C3)CC2)cc1 | 4.08 µM | > 100 µM | > 100 µM | > 100 µM | – |
| O=C(Nc1ccccc1)OC1CCN(Cc2ccccc2)CC1 | > 100 µM | 6.55 µM | > 100 µM | > 100 µM | – |
| Oc1ccc(/C=C/c2cc(O)cc(O)c2)cc1 | – | – | – | – | 86.6% |
| CC(C)c1ccc(NC(=O)OC2CCN(Cc3ccccc3)CC2)cc1 | > 100 µM | 1.74 µM | > 100 µM | > 100 µM | – |
| C#CCN1CCC(OC(=O)Nc2ccccc2)CC1 | > 100 µM | 19.1 µM | > 100 µM | > 100 µM | – |
| C#CCN1CCCC(O)C1 (stereo not drawn) | > 100 µM | > 100 µM | > 100 µM | > 100 µM | – |
| C#CCN1CCCC(COC(=O)N(C)CC)C1 (stereo not drawn) | > 100 µM | > 100 µM | > 100 µM | > 100 µM | – |
| C#CCN1CCCC(OC(=O)Nc2ccc(C(C)C)cc2)C1 (stereo not drawn) | > 100 µM | > 100 µM | 71.8 µM | > 100 µM | – |
| C#CCN1CCC(O)CC1 | > 100 µM | > 100 µM | > 100 µM | > 100 µM | – |
| C#CCN1CCCC(COC(=O)Nc2ccccc2)C1 (stereo not drawn) | > 100 µM | 29.6 µM | > 100 µM | > 100 µM | – |
| CCN(C)C(=O)OCC1CCN(Cc2ccccc2)CC1 | 72 µM | 46 µM | > 100 µM | > 100 µM | – |
| C#CCN1CCC(OC(=O)N(C)CC)CC1 | > 100 µM | 11.4 µM | > 100 µM | > 100 µM | – |
| C#CCN1CCC(CO)CC1 | > 100 µM | > 100 µM | > 100 µM | > 100 µM | – |
| CCN(C)C(=O)OCC1CCN(C2Cc3ccccc3C2)CC1 | > 100 µM | 4.46 µM | > 100 µM | > 100 µM | – |

| Structure (SMILES) | IC50 (Acetylcholinesterase) | IC50 (Cholinesterase) | IC50 [1] | IC50 [2] | inhibition (Homo sapiens) |
| --- | --- | --- | --- | --- | --- |
| CCN(C)C(=O)OC1CCN(C2Cc3ccccc3C2)CC1 | > 100 µM | 40.8 µM | > 100 µM | > 100 µM | – |
| COc1cc2c(cc1OC)C(=O)C(CC1CCN(Cc3ccccc3)CC1)C2 (stereo not drawn) | – | – | – | – | < 20% |
| O=C(Nc1ccccc1)OC1CCN(C2Cc3ccccc3C2)CC1 | 19.2 µM | 18.1 µM | > 100 µM | > 100 µM | – |
| CCN(C)C(=O)OCC1CCCN(Cc2ccccc2)C1 (stereo not drawn) | 96.6 µM | 7.23 µM | > 100 µM | > 100 µM | – |
| O=C(Nc1ccccc1)OC1CCCN(Cc2ccccc2)C1 (stereo not drawn) | > 100 µM | 0.46 µM | 33.3 µM | > 100 µM | – |
| OCC1CCN(C2Cc3ccccc3C2)CC1 | > 100 µM | > 100 µM | > 100 µM | > 100 µM | – |
| O=C(Nc1ccccc1)OCC1CCCN(Cc2ccccc2)C1 (stereo not drawn) | 67.1 µM | 0.52 µM | 39.5 µM | > 100 µM | – |
| O=C(Nc1ccccc1)OCC1CCN(C2Cc3ccccc3C2)CC1 | > 100 µM | 1.43 µM | > 100 µM | > 100 µM | – |
| CC(C)c1ccc(NC(=O)OC2CCCN(C3Cc4ccccc4C3)C2)cc1 (stereo not drawn) | 7.91 µM | > 100 µM | > 100 µM | > 100 µM | – |
| CC(C)c1ccc(NC(=O)OCC2CCCN(C3Cc4ccccc4C3)C2)cc1 (stereo not drawn) | 18.7 µM | 0.442 µM | > 100 µM | > 100 µM | – |
| C#CCN1CCCC(CO)C1 (stereo not drawn) | > 100 µM | > 100 µM | > 100 µM | > 100 µM | – |
| CCN(C)C(=O)OCC1CCCN(C2Cc3ccccc3C2)C1 (stereo not drawn) | > 100 µM | 9.39 µM | > 100 µM | > 100 µM | – |
| CCN(C)C(=O)Oc1cccc([C@H](C)N(C)C)c1 [RIVASTIGMINE TARTRATE] | – | – | > 100 µM | – | < 20% |
| C#CCN[C@@H]1CCc2ccccc21 [RASAGILINE MESYLATE] | > 100 µM | > 100 µM | – | – | < 20% |
| OCC1CCCN(C2Cc3ccccc3C2)C1 (stereo not drawn) | > 100 µM | > 100 µM | > 100 µM | > 100 µM | – |
| C#CCN1CCCC(COC(=O)Nc2ccc(C(C)C)cc2)C1 (stereo not drawn) | > 100 µM | 17.8 µM | 2.86 µM | > 100 µM | – |
| C#CCN1CCCC(OC(=O)N(C)CC)C1 (stereo not drawn) | > 100 µM | > 100 µM | > 100 µM | > 100 µM | – |
| OC1CCCN(C2Cc3ccccc3C2)C1 (stereo not drawn) | > 100 µM | > 100 µM | > 100 µM | > 100 µM | – |
| CCN(C)C(=O)OC1CCCN(Cc2ccccc2)C1 (stereo not drawn) | > 100 µM | 21 µM | > 100 µM | > 100 µM | – |
| OCC1CCN(Cc2ccccc2)CC1 | > 100 µM | > 100 µM | > 100 µM | > 100 µM | – |
| CCN(C)C(=O)OC1CCN(Cc2ccccc2)CC1 | > 100 µM | > 100 µM | > 100 µM | > 100 µM | – |
| CCN(C)C(=O)OC1CCCN(C2Cc3ccccc3C2)C1 (stereo not drawn) | > 100 µM | 9.69 µM | > 100 µM | > 100 µM | – |
| C#CCN1CCC(COC(=O)N(C)CC)CC1 | > 100 µM | > 100 µM | > 100 µM | > 100 µM | – |
| C#CCN1CCCC(OC(=O)Nc2ccccc2)C1 (stereo not drawn) | > 100 µM | 84.5 µM | > 100 µM | > 100 µM | – |

— ChEMBL document CHEMBL4765308, “N-alkylpiperidine carbamates as potential anti-Alzheimer's agents” (Eur J Med Chem, 2020)
